Test results: ChEMBL document CHEMBL1129942, “Synthesis and structure-activity relationship of a new series of potent AT1 selective angiotensin II receptor antagonists: 5-(biphenyl-4-ylmethyl)pyrazoles” (J Med Chem, 1997)

Legend:
Rattus norvegicus [1] = assay: Percent peak inhibition of pressor response induced by exogenously administered AII at 1 mg/kg in 2 or more pithed rats.; type: functional
[2] = molecular target: T1, Angiotensin II receptor (AT-1) type-1 (Rattus norvegicus, UniProt P29089+P25095); assay: In vitro binding affinity for rat liver angiotensin II receptor type 1, determined by displacement of the specially bound [3H]AII radioligand
T1 sequence (P29089 whole entry): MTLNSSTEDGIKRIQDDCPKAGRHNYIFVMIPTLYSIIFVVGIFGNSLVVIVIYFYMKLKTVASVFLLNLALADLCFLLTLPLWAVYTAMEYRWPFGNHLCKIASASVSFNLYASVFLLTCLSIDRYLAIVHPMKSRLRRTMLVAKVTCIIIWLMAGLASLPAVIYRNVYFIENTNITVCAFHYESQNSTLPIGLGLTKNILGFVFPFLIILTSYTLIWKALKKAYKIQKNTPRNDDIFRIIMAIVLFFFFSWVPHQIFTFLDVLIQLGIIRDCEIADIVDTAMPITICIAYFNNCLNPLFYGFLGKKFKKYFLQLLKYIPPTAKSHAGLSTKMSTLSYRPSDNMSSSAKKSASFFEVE
T1 sequence (P25095 whole entry): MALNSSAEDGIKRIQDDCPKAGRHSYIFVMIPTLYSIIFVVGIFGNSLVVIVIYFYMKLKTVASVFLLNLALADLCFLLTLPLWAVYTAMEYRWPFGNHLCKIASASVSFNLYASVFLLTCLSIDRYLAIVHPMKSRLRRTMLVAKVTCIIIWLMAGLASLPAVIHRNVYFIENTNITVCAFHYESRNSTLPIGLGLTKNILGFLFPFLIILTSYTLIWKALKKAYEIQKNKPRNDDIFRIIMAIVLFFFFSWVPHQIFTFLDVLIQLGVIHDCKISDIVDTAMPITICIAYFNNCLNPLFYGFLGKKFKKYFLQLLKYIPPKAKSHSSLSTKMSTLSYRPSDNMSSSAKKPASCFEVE

Rattus norvegicus [3] = assay: Percent peak inhibition of pressor response induced by exogenously administered AII at 3 mg/kg in 2 or more pithed rats.; type: functional
Rattus norvegicus [4] = assay: Maximum fall in blood pressure in groups of four sodium-depleted rats, after peroral administration at the 0.3 mg/Kg; type: functional
Summary of the method: (§1)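 Male Sprague-Dawley rats (250 g) implanted with a telemetry device; after 1 week placed on a sodium-deficient diet and given furosemide 5 mg/kg sc at 48, 24 and 1 h before oral dosing. Blood pressure and heart rate recorded continuously for up to 48 h postdose. Maximum fall in blood pressure (mmHg) taken per group of four rats; doses of 10 mg/kg po or less.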

Rattus norvegicus [5] = assay: Percent peak inhibition of pressor response induced by exogenously administered AII (submaximal dose (mg/kg)) in groups of 2 or more pithed rats.; type: functional
Rattus norvegicus [6] = assay: Maximum fall in blood pressure in groups of four sodium-depleted rats, after peroral administration at the 3 mg/Kg; type: functional; summary of the method: as §1
Rattus norvegicus [7] = assay: Percent peak inhibition of pressor response induced by exogenously administered AII (submaximal dose (mg/kg) ) in groups of 2 or more pithed rats.; type: functional; set-up: concentration or dose not given beside the values
Rattus norvegicus [8] = assay: Maximum fall in blood pressure (mmHg) in groups of four sodium-depleted rats, after administration of test compounds at the indicated dose (mg/kg, p.o.).; type: functional; summary of the method: as §1
Rattus norvegicus [9] = assay: Percent peak inhibition of pressor response induced by exogenously administered AII at 0.3 mg/kg in 2 or more pithed rats.; type: functional
Rattus norvegicus [10] = assay: Maximum fall in blood pressure in groups of four sodium-depleted rats, after peroral administration at the 0.1 mg/Kg; type: functional; summary of the method: as §1

IC50 [2]	Compound	inhibition in vivo at 3 mg/kg (Rattus norvegicus [3])	further results
120 nM	CCn1nc(C)c(C(=O)O)c1Cc1ccc(-c2ccccc2-c2nn[nH]n2)cc1		inhibition in vivo at 1 mg/kg (Rattus norvegicus [1]): 61.2%
4.6 nM	CCCn1nc(Cc2ccccc2)c(C(=O)O)c1Cc1ccc(-c2ccccc2-c2nn[nH]n2)cc1		inhibition in vivo at 1 mg/kg (Rattus norvegicus [1]): 37.7%
12 nM	CCCCn1nc(C)c(C(=O)O)c1Cc1ccc(-c2ccccc2S(=O)(=O)NC(=O)c2ccccc2)cc1	76%	
78 nM	Cc1nn(-c2ccccc2)c(Cc2ccc(-c3ccccc3-c3nn[nH]n3)cc2)c1C(=O)O	57.4%	
4.4 nM	CCCn1nc(C2CC2)c(C(=O)O)c1Cc1ccc(-c2ccccc2-c2nn[nH]n2)cc1		Activity (Rattus norvegicus [4]): 0 mmHg
490 nM	CCCn1nc(Cc2ccc(-c3ccccc3-c3nn[nH]n3)cc2)c(C(=O)O)c1C(C)C		
10 nM	CCCCn1nc(CCC)c(C(=O)O)c1Cc1ccc(-c2ccccc2-c2nn[nH]n2)cc1		Inhibition (Rattus norvegicus [5]): 29.7%
65 nM	CCCCn1nc(C)c(C(C)=O)c1Cc1ccc(-c2ccccc2-c2nn[nH]n2)cc1		inhibition in vivo at 1 mg/kg (Rattus norvegicus [1]): 11.8%
	CCCCc1nc(Cl)c(CO)n1Cc1ccc(-c2ccccc2-c2nnn[nH]2)cc1 [LOSARTAN]	93.5%	Activity (Rattus norvegicus [6]): 13 mmHg; Inhibition (Rattus norvegicus [7]): 62.5%; Activity (Rattus norvegicus [8]): 39 mmHg
18 nM	CCCn1nc(C2CC2)c(C(=O)O)c1Cc1ccc(-c2ccccc2S(=O)(=O)NC(=O)c2ccccc2)cc1		inhibition in vivo at 1 mg/kg (Rattus norvegicus [1]): 18.5%
7.4 nM	CCCn1nc(C2CC2)c(C(N)=O)c1Cc1ccc(-c2ccccc2S(=O)(=O)NC(=O)c2ccccc2)cc1		inhibition in vivo at 0.3 mg/kg (Rattus norvegicus [9]): 63.8%
13 nM	CCCCn1nc(C)c(C(=O)O)c1Cc1ccc(-c2ccccc2S(=O)(=O)NC(=O)OC(C)(C)C)cc1		Activity (Rattus norvegicus [6]): 25 mmHg; inhibition in vivo at 1 mg/kg (Rattus norvegicus [1]): 77.2%
70 nM	CCCCn1nc(C)c(C(N)=O)c1Cc1ccc(-c2ccccc2-c2nn[nH]n2)cc1	74.9%	
55 nM	CCCCn1nc(C)c(C(=O)OC)c1Cc1ccc(-c2ccccc2-c2nn[nH]n2)cc1	52.5%	
6.7 nM	CCCn1nc(C(C)C)c(C(=O)O)c1Cc1ccc(-c2ccccc2-c2nn[nH]n2)cc1		Activity (Rattus norvegicus [4]): 30 mmHg; Activity (Rattus norvegicus [10]): 15 mmHg; Inhibition (Rattus norvegicus [7]): 57.7%; inhibition in vivo at 0.3 mg/kg (Rattus norvegicus [9]): 80.4%
7.3 nM	CCCCn1nc(C(C)C)c(C(=O)O)c1Cc1ccc(-c2ccccc2-c2nn[nH]n2)cc1		Activity (Rattus norvegicus [6]): 35 mmHg; inhibition in vivo at 0.3 mg/kg (Rattus norvegicus [9]): 42.7%
9 nM	CCCCn1nc(-c2ccccc2)c(C(=O)O)c1Cc1ccc(-c2ccccc2-c2nn[nH]n2)cc1	44.1%	
